The species named for assay [1] is Rattus norvegicus. Description: Stimulation of phosphoinositide (PI) metabolism in rat cortex at 100 uM. Format: functional. An outline of the steps:
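Rat cerebral cortex slices cross-chopped at 300 μm, preincubated in oxygenated Krebs-Henseleit buffer at 37 °C. Labeled 30 min with 0.3 mM [3H]inositol and 10 mM LiCl, then 45 min with agonist at 100 μM, or buffer for basal. Stopped with CHCl3/MeOH. Total [3H]inositol phosphates isolated on anion-exchange cartridges and counted. Given as % above basal; mean ± SEM, three independent experiments.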

Assay [2] addresses Muscarinic acetylcholine receptor. Description: Affinity for muscarinic receptor in rat brain was measured by inhibition of [3H](R)-quinuclidinyl benzilate (QNB) binding. Format: tissue-based.
In assay [3] the target is T1, Muscarinic acetylcholine receptor M1 (Rattus norvegicus, UniProt P08482).
T1 sequence (P08482 whole entry): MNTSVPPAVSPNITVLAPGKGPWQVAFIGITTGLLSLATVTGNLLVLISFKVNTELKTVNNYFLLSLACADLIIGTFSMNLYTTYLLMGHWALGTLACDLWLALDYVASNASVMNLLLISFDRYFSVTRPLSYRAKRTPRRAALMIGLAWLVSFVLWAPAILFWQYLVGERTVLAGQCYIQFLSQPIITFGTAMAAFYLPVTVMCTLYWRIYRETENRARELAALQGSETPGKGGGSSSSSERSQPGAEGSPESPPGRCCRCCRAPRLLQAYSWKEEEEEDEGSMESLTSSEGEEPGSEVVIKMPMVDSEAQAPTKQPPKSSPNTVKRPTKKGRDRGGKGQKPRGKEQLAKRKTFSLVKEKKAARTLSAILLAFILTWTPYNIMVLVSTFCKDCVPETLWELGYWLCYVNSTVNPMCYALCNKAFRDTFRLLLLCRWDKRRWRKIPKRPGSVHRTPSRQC
Description: (§1) Affinity for muscarinic receptor M1 in rat brain was measured by inhibition of [3H](R)-quinuclidinyl benzilate (QNB) binding. Format: tissue-based. The procedure, abridged: (§2)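 Competition against 50 pM [3H]-(R)-QNB in rat brain membrane suspension, about 10 pM receptors (4 mg/mL protein), 40 mM Na/K phosphate pH 7.4, varying compound concentrations. Incubation 2.0 h at room temperature, then glass fiber filtration and two cold buffer washes. Nonspecific binding with 1000-fold excess atropine. IC50 from Hill plots; mean ± SEM, three independent experiments in triplicate.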

For assay [4], the target named is Muscarinic acetylcholine receptor. Described as §1. In kind it is tissue-based. The procedure, abridged:
as §2

This is an account of results in ChEMBL document CHEMBL1127441, “Design, synthesis, and neurochemical evaluation of 2-amino-5-(alkoxycarbonyl)-3,4,5,6-tetrahydropyridines and 2-amino-5-(alkoxycarbonyl)-1,4,5,6-tetrahydropyrimidines as M1 muscarinic receptor agonists” (J Med Chem, 1994).

Each structure is given as a SMILES string.

For `CC(C)OC(=O)C1CN=CNC1.Cl` (stereo unspecified), in assay [1], the PI metabolism is recorded as 7.2%.
Usually IC50 stands for the point on the concentration scale where inhibition reaches its midpoint. Regarding `COC(=O)C1CN=C(N)NC1.Cl` (stereo unspecified), the IC50 in assay [2] came out at 22 µM. Further, the PI metabolism in assay [1] turned out to be 81%.
With `COC(=O)C1CN=CNC1.Cl` (stereo unspecified), the PI metabolism in assay [1] was 110%.
As to `CCCOC(=O)C1CCC(N)=NC1.Cl` (stereo unspecified), the IC50 in assay [2] amounted to 1.7 µM. In assay [1], the PI metabolism was 51%.
`CCOC(=O)C1CCC(N)=NC1.Cl` (stereo unspecified) came in with a half-inhibitory concentration (IC50) in assay [2] of 4.3 µM. The PI metabolism in assay [1] stood at 31%.
Consider `COC(=O)C1CCN=C(N)C1.Cl` (stereo unspecified), for which the half-maximal inhibitory concentration (IC50) in assay [3] stood at 120 µM. Moreover, the PI metabolism in assay [1] is on record as 9%.
Take `CCOC(=O)C1CN=CNC1.Cl` (stereo unspecified): in assay [1], the PI metabolism is reported as 150%.
`C#CCOC(=O)C1CN=CNC1.Cl` (stereo unspecified): in assay [1], the PI metabolism stood at 230%.
For `COC(=O)C1CCN=C(N)N1.Cl` (stereo unspecified), the half-maximal inhibitory concentration (IC50) in assay [4] stood at 4300 µM. This counts as millimolar.
The compound `C#CCOC(=O)C1CN=C(N)NC1.Cl` (stereo unspecified) yielded a 50% inhibitory concentration (IC50) in assay [2] of 31 µM. In assay [1], the PI metabolism was 150%.
As to `COC(=O)C1CCCC(N)=N1.Cl` (stereo unspecified), in assay [3], the half-maximal inhibitory concentration (IC50) stood at 250 µM. The PI metabolism in assay [1] stood at 8.1%.
For `CCOC(=O)C1CN=C(N)NC1.Cl` (stereo unspecified), the 50% inhibitory concentration (IC50) in assay [2] was 8.2 µM. Besides, in assay [1], the PI metabolism was 28%.
As to `CCCOC(=O)C1CN=CNC1.Cl` (stereo unspecified), in assay [1], the PI metabolism was found to be 7.1%.
Compound `CC(C)OC(=O)C1CN=C(N)NC1.Cl` (stereo unspecified) came in with a concentration for half-maximal inhibition (IC50) in assay [2] of 29 µM. Also, in assay [1], the PI metabolism is reported as 23%.
In assay [2], `CCCOC(=O)C1CN=C(N)NC1.Cl` (stereo unspecified) displayed a 50% inhibitory concentration (IC50) of 4.8 µM. Moreover, the PI metabolism in assay [1] came to 4.3%.
Turning to `COC(=O)C1CCCN=C1N.Cl` (stereo unspecified), the IC50 in assay [3] worked out at 320 µM. Moreover, the PI metabolism in assay [1] is on record as -5.5%.
Compound `COC(=O)C1CCC(N)=NC1.Cl` (stereo unspecified) displayed a half-inhibitory concentration (IC50) in assay [2] of 10 µM. Also, the PI metabolism in assay [1] amounted to 260%.
As for `C#CCOC(=O)C1CCC(N)=NC1.Cl` (stereo unspecified), the half-inhibitory concentration (IC50) in assay [2] is 2.3 µM. Moreover, in assay [1], the PI metabolism turned out to be 120%.
Turning to `C[N+](C)(C)CCOC(N)=O.[Cl-]` [CARBACHOL], in assay [1], the PI metabolism is 470%.
